Compound activity (PubChem)
Sampled rows, rich in hits. Any-hit rate of the full collection: about 2.1%.
FXIIa inh: inhibitors of human coagulation factor XIIa. purified FXIIa, Boc-QGR-AMC fluorogenic substrate, 2 h. inhibition, % at 5 µM. 220,000 compounds, 0.3% hits; in the data active = inhibition above about 40%;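 also: 0% = enzyme with no compound and 100% = blank without enzyme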
EP2 mod: modulators of human EP2 prostaglandin E2 receptor. 260,000 compounds, 0.83% hits. induction, % at 25 µM. P43116. EP2-expressing cells, cAMP HTRF FRET, PGE2 co-stimulation;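 active = compounds whose cAMP rise, as percent of the full-agonist control response, exceeds 60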;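 also: rat C6 glioma line stably carrying human EP2 under a CMV promoter; the protocol text gives 20 µM as final concentration; 100% = response of wells given 1 µM PGE2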
Target sequence (P43116 whole entry, looked up): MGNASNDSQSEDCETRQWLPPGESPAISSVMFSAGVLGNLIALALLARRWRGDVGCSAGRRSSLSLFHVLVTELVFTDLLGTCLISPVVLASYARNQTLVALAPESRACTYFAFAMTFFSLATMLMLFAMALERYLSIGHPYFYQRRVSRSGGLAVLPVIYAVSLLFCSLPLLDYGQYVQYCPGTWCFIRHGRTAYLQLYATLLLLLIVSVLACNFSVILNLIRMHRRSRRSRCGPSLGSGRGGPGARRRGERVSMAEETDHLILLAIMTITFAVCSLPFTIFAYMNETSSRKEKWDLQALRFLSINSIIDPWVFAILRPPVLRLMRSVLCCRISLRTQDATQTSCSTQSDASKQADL
thrombin 1536: blocks human thrombin protease activity; inhibition, % at 5 µM; 220,000 compounds, 0.26% hits; alpha-thrombin, Boc-VPR-AMC fluorogenic substrate cleavage;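 active = inhibition at or above 40%; inactive = inhibition below 40%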;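 also: 0% = enzyme with no compound and 100% = wells without enzyme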
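Material: Human alpha-thrombin protein | Buffer or medium: pH 7.5 Tris-saline with Tween 20 | Reagent: Boc-VPR-AMC substrate, 15 µM final | Schedule: Reaction at ambient temperature | Detection: AMC fluorescence at 355 nm excitation and 460 nm emission | Evaluation: Percent inhibition scaled between no-compound controls and no-enzyme blanks | Controls: no-compound enzyme wells and no-enzyme blanks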
FXIa inh: factor XIa (human) inhibition; purified FXIa, Boc-Glu-Ala-Arg-AMC fluorogenic substrate; inhibition, % at 5 µM; P03951; 220,000 compounds, 0.14% hits;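 active = inhibition of at least 40%; inactive = inhibition below 40%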;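 also: fluorescence of freed AMC excited at 355 nm; 0% = enzyme without compound and 100% = no enzyme blank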
KLK5 inh: kallikrein 5 (human) inhibition | Q9Y337 | recombinant hK5, fluorogenic AMC substrate cleavage | inhibition, % at 5 µM | 210,000 compounds, 0.59% hits;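 active = inhibition of 40% or more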;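 also: 0% = enzyme controls without compound and 100% = no-enzyme blanks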
EP2 antag: blocks the human prostaglandin E2 receptor EP2; P43116; C6 glioma cells expressing human EP2, cAMP TR-FRET; cells stimulated with saturating PGE2; 260,000 compounds, 0.52% hits; inhibition, % at 25 µM; AID 1422;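 active = percent inhibition above 40 after rounding to a whole number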;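 also: rat C6 glioma host cells with rolipram phosphodiesterase inhibitor present; the protocol text gives 20 µM as final concentration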
EP2 cAMP induct: EP2 receptor cAMP induction, counter-screens negative; AID 1080; 1,300 compounds, 47% hits; calls only at 20 µM (by protocol); shares compounds with EP2 mod; C6 glioma EP2 cells, cAMP HTRF induction; plus low (about EC15) PGE2 agonist;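 active = cAMP induction above 50% in the main assay while under 30% in all four parallel counter assays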;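 also: rat C6 glioma cells stably expressing human EP2 receptor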
The depositor's hits bear a star.

What do the screens show for `Cc1cc(O)c(C=O)c2c1C(=O)Oc1c(C)c(O)c3c(c1O2)C(O)OC3=O` (stereo not given)?
EP2 mod: 51; EP2 antag: 13; EP2 cAMP induct: inactive

Results for CC(C)n1cc(C(=O)NCCc2nc(-c3ccncc3)n[nH]2)cn1 ?
EP2 mod: -12; EP2 antag: 12

What do the screens show for `O=C(O)c1ccccc1C(=O)Nc1ccccc1`?
FXIIa inh: 2; EP2 mod: 7; thrombin 1536: -5; FXIa inh: -2; KLK5 inh: 2; EP2 antag: 5

Results for CC(C)NC(=S)N/N=C1\CCCCC1C1CCCCC1 (stereo not given) ?
FXIIa inh: 8; EP2 mod: 81*; thrombin 1536: 1; FXIa inh: -16; KLK5 inh: -224; EP2 antag: 0; EP2 cAMP induct: active

Results for O=C(c1cc2sccc2n1Cc1ccccc1)N1CCCc2ccccc21 ?
FXIIa inh: 12; EP2 mod: 69*; thrombin 1536: -1; FXIa inh: 1; KLK5 inh: 2; EP2 antag: 4; EP2 cAMP induct: active

Results for CCCC(=O)Nc1ccccc1Sc1ncnc2scc(-c3ccccc3)c12 ?
FXIIa inh: 18; EP2 mod: 68*; thrombin 1536: 4; FXIa inh: 7; KLK5 inh: -14; EP2 antag: 6; EP2 cAMP induct: inactive

What do the screens show for `O=C(Nc1ccc2c(c1)OCO2)c1cccc2c1C(=O)N(C1CCCCC1)C2`?
FXIIa inh: 7; EP2 mod: 71*; FXIa inh: 6; KLK5 inh: -2; EP2 antag: 3; EP2 cAMP induct: active

How did COCCN(C(=O)COC)c1nnc(C)s1 do in these assays?
EP2 mod: -14; EP2 antag: 15

How did COC(=O)C(CCSC)NS(=O)(=O)c1ccc(Cl)cc1 (stereo not given) do in these assays?
FXIIa inh: 3; EP2 mod: 24; thrombin 1536: -23; FXIa inh: -9; KLK5 inh: -4; EP2 antag: 10

How did O=C(O)c1cc2ccccc2c(S(=O)(=O)O)c1O do in these assays?
EP2 mod: 4; EP2 antag: 10

How did CN(CCN1CCCCC1)Cc1ccccc1OCc1ccccn1 do in these assays?
EP2 mod: -16; EP2 antag: 4

What do the screens show for `Cc1ccc(-c2nnn(CC(=O)N(c3ccc(Cl)cc3)C(C(=O)NC(C)(C)C)c3ccco3)n2)o1` (stereo not given)?
EP2 mod: 34; EP2 antag: 7

How did COCCCN1C(=O)C(=O)/C(=C(\O)c2ccc(C)cc2)C1c1ccc(OC)cc1OC (stereo not given) do in these assays?
EP2 mod: 16; EP2 antag: 16

How did COc1ccccc1CNc1cc(C)ccc1C do in these assays?
FXIIa inh: 14; EP2 mod: 66*; thrombin 1536: -9; FXIa inh: 8; KLK5 inh: -22; EP2 antag: 23; EP2 cAMP induct: inactive

How did O=C(NC1CCCC1)C(c1ccncc1)N(Cc1ccc2c(c1)OCO2)C(=O)Cc1cccs1 (stereo not given) do in these assays?
EP2 mod: 0; EP2 antag: 10

How did Cc1ccc(-c2nn(-c3ccccc3)cc2CN(Cc2ccccc2)C(=O)c2ccco2)o1 do in these assays?
FXIIa inh: 4; EP2 mod: 80*; thrombin 1536: -2; FXIa inh: -6; KLK5 inh: 0; EP2 antag: 9; EP2 cAMP induct: active

Results for Cc1ccc(Cl)cc1N1CCN(C(=O)C(C)(C)C)CC1 ?
EP2 mod: -7; EP2 antag: 12

How did CC1CN(c2nc3c(c(=O)[nH]2)CCN(Cc2ccc(-c4ccccc4)cc2)C3)CC(C)O1 (stereo not given) do in these assays?
EP2 mod: -2; EP2 antag: 3
